The values below come from ChEMBL document CHEMBL4680087, “Chemical Inhibition of Human Thymidylate Kinase and Structural Insights into the Phosphate Binding Loop and Ligand-Induced Degradation” (J Med Chem, 2016).

Each structure is given as a SMILES string. Activity calls are given as the source filed them. No cut-off for these calls is given here.

Data set [1] addresses T1, Thymidylate kinase (Homo sapiens) (UniProt P23919).
T1 sequence (whole entry): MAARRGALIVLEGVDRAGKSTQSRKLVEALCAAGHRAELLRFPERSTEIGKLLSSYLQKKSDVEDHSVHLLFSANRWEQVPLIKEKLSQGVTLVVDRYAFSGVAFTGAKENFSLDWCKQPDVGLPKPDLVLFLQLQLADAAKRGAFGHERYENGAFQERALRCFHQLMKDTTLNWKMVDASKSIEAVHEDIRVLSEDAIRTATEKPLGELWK
Nature of the data set: Inhibition of GST-tagged human TMPK expressed in Escherichia coli BL21 at 2 uM incubated for 10 mins by luciferase-coupled TMPK assay.

The nature of data set [2]: Cytotoxicity in mouse 32D cells after 3 days by WST-1 assay. It counts as cell-based. The settings on record: 72 h, time 3 day.
The target of data set [3] is T1, Thymidylate kinase (Homo sapiens). In words: Inhibition of GST-tagged human TMPK expressed in Escherichia coli BL21 incubated for 20 mins by NADH-coupled colorimetric assay. The essentials: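 Purified hTMPK at 25 °C in 100 mM Tris-HCl pH 7.5, 100 mM KCl, 10 mM MgCl2, 500 μM ATP, 250 μM TMP/CMP. Coupling mix: 500 μM phosphoenolpyruvate, 250 μM NADH, pyruvate kinase (4 units) and lactate dehydrogenase (5 units). NADH change read at 340 nm after 20 min.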

The nature of data set [4]: Cytotoxicity in IL-3-dependent mouse 32D cells expressing Bcr-Abl after 3 days by WST-1 assay. It is filed as functional, cell-based. Conditions: 72 h.
The next data set has as its target T2, Thymidylate kinase (Homo sapiens, UniProt P23919).
T2 sequence (P23919 whole entry): T1 sequence (whole entry)
Nature of the data set: Inhibition of GST-tagged human TMPK expressed in Escherichia coli BL21 incubated for 10 mins by luciferase-coupled TMPK assay. The essentials:
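Purified hTMPK (10 μL of 0.1 μg/μL) and compound (10 μL of 10 μM, diluted from 10 mM DMSO stock) added to 100 mM Tris-HCl pH 7.5, 100 mM KCl, 10 mM MgCl2, 5 μM ATP, 100 μM dTMP. Reaction run 10 min at 25 °C. Remaining ATP read by CellTiter-Glo luminescence. IC50 from triplicate independent experiments.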

The nature of data set [5]: Inhibition of tyrosine kinase activity in protein samples from human MDA-MB-231 cells using TK substrate incubated for 30 mins. It counts as cell-based. Conditions: MDA-MB-231, 0.5 h. The essentials: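 Tyrosine kinase immunoprecipitated from MB-231 cell protein extracts and suspended in kinase solution with 10 mM 2-mercaptoethanol. Diluted enzyme mixed with compound (from 5 mM aqueous dilution) and ATP on substrate-coated wells, 37 °C, 30 min. Phosphotyrosine detected with anti-phosphotyrosine (PY20)-HRP and HRP substrate, stopped with H2SO4, absorbance read at 450 nm.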

Data set [6] deals with T1, Thymidylate kinase (Homo sapiens). Nature of the data set: Binding affinity to GST-tagged human TMPK expressed in Escherichia coli BL21 assessed as formation of disulfide bonds with Cys residues incubated for 30 mins at 25 degC in presence of trypsin by LC-MS/MS analysis. The essentials:
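hTMPK incubated with compound (20 μL of 10 mM DMSO stock in 1 mL PBS pH 7.4), 25 °C, 30 min. DTNB served as positive control and DMSO as negative control. Excess compound removed by dialysis against water. Digested with trypsin (1:50 w/w), 37 °C, 12 h, without denaturation or DTT reduction. Peptides analysed by nanoLC-ESI-MS/MS.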

Data set [7] shares this target. Nature of the data set: Binding affinity to GST-tagged human TMPK expressed in Escherichia coli BL21 assessed as binding constant for compound to protein 1:1 stoichiometry by ITC analysis. The procedure, abridged:
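ITC in PBS pH 7.4 with 50% glycerol at 298 K, stirring at 1000 rpm. Compound (1.228 mM) injected into hTMPK (0.0817 mM): a first 0.5 μL injection, then 2 μL injections at 4-min spacing. Fitted for stoichiometry, association constant, ΔH and ΔS.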

Data set [8] shares this target. Nature of the data set: Binding affinity to GST-tagged human TMPK expressed in Escherichia coli BL21 pre-incubated for 30 mins at 25 degC followed by UV irradiation by HRP based Western blot analysis. The essentials: (§1)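 Photoprobe (6.8 μL of 3 mM DMSO stock) and purified hTMPK incubated in 1 mL PBS pH 7.4 with protease inhibitor cocktail, 25 °C, 30 min. Irradiation where applied: 254-nm UV, three 1-min exposures. Samples boiled in SDS sample buffer and run on 12% SDS-PAGE. Transferred to PVDF, probed with streptavidin-HRP, detected by chemiluminescence.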

Data set [9] has the same target. In words: Binding affinity to GST-tagged human TMPK expressed in Escherichia coli BL21 pre-incubated for 30 mins at 25 degC followed by absence of irradiation by HRP based Western blot analysis. The procedure, abridged:
as §1

For data set [10] the target is unchanged. In words: Binding affinity to ATP binding site of GST-tagged human TMPK expressed in Escherichia coli […] assessed as mass shift of labeled peptides in presence of trypsin by LC-MS/MS analysis. The essentials: (§2)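 Purified hTMPK (from GST fusion in E. coli […], thrombin-cleaved) preincubated with biotin-arylazide photoprobe in PBS pH 7.4, 25 °C, 30 min, then irradiated with 254-nm UV light three times for 1 min each. Protein denatured in 6.5 M urea, reduced with DTT and alkylated with iodoacetamide. Digested with trypsin (1:50 w/w) or chymotrypsin (1:100 w/w), 37 °C, 16 h. Peptides analysed by nanoLC-ESI-MS/MS, with or without monomeric avidin enrichment.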

For data set [11] the target is unchanged. Nature of the data set: Binding affinity to ATP binding site of GST-tagged human TMPK expressed in […] assessed as mass shift of labeled peptides in presence of chymotrypsin by LC-MS/MS analysis. The essentials: as §2
Data set [12] has the same target. Nature of the data set: Inhibition of GST-tagged human TMPK expressed in Escherichia coli BL21 incubated for 10 mins in presence of [gamma-32P]ATP by 32P-phosphate transfer assay. The essentials:
(§3)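 hTMPK (0.2 μg) or Candida Cdc8 (0.02 μg; GST fusion from E. coli BL21, purified similarly). Compound preincubated 10 min, then enzyme added to 0.05 μM [γ-32P]ATP, 50 μM ATP and 50 μM dTMP in 100 mM Tris-HCl, 100 mM KCl, 10 mM MgCl2. Stopped by heating. Products separated by PEI-cellulose TLC (2 M acetic acid/0.5 M LiCl), and 32P-dTDP spots counted by scintillation.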

For the next data set, the system named is Candida. In words: Inhibition of Candida Cdc8 incubated for 10 mins in presence of [gamma-32P]ATP by 32P-phosphate transfer assay. The essentials:
as §3

The compound `O=c1c2ccccc2sn1-c1ccc(F)c(Cl)c1` registered an inhibition in data set [1] below 2%.

In the case of `CC(C)(C)OC(=O)N1CCN(C(=O)Cn2sc3ncccc3c2=O)CC1`, the Activity result in data set [2] was “Non-Toxic”. Further, the inhibition result in data set [3] was “Active”. The compound further yielded an EC50 in [4] of 1400 nM. Further, the IC50 against Thymidylate kinase was 470 nM; in data set [5] it was above 100000 nM. Also, in data set [1], the inhibition amounted to 91.3%.

For the compound `CCOC(=O)N1CCN(C(=O)Cn2sc3ccccc3c2=O)CC1`, in [1], the inhibition was 70%.

In the case of `Cc1cc(C)c2c(=O)n(CC(=O)N3CCN(C(=O)OC(C)(C)C)CC3)sc2n1`, the inhibition in data set [1] came out at 76.3%.

In the case of `O=c1c2ccccc2sn1-c1ccccc1`, the outcome in data set [6] was Active.

For the compound `Cc1cc(C)c2c(=O)n(CC(=O)N3CCNCC3)sc2n1`, in data set [7], the K is 127000 M⁻¹. The compound further registered an inhibition in data set [1] of 73.4%.

On to `CCOC(=O)N1CCN(C(=O)CCCn2sc3ccccc3c2=O)CC1`, for which the inhibition in data set [1] amounted to 7%.

For the compound `[N-]=[N+]=Nc1ccc2c(=O)n(CC(=O)N3CCN(CCOCCOCCOC(=O)CCCC[C@@H]4SC[C@@H]5NC(=O)N[C@@H]54)CC3)sc2c1`, the inhibition in data set [1] was found to be 86.9%. Further, in data set [8], the outcome was Active. The outcome in data set [9] was inactive. Besides, the Activity in data set [10] came to 648 Da; in data set [11] it was 422 Da. In [5], this compound returned an IC50 above 100000 nM.

Regarding `O=C(O)c1cc(SSc2ccc([N+](=O)[O-])c(C(=O)O)c2)ccc1[N+](=O)[O-]`, in data set [6], the result was Active.

In the case of `CC(C)(C)OC(=O)N1CCN(C(=O)COc2nsc3ccccc23)CC1`, in data set [1], the inhibition entry is “inactive”.

Regarding `CC(C)(C)OC(=O)N1CCN(C(=O)Cn2sc3ccccc3c2=O)CC1`, the Activity entry in data set [2] is “Non-Toxic”. Besides, the inhibition entry in data set [3] is “Active”. This compound returned an EC50 in data set [4] of 650 nM. Also, the IC50 at Thymidylate kinase is 350 nM; in data set [5] it was above 100000 nM. This compound also registered an inhibition in [1] of 91.3%.

As for `CC(C)(C)OC(=O)N1CCN(C(=O)COc2nsc3ncccc23)CC1`, the inhibition entry in data set [1] is “inactive”.

Take `CCOC(=O)N1CCN(C(=O)COc2nsc3cc(C)cc(C)c23)CC1`: the inhibition result in data set [1] was “inactive”.

On to `CCOC(=O)N1CCN(C(=O)Cn2sc3nc(C)cc(C)c3c2=O)CC1`, for which the Activity entry in data set [2] is on record as “Non-Toxic”. For the same compound, in data set [6], the outcome was inactive. Besides, the inhibition result in data set [3] and in data set [12] was “Active” in each case. It took 880 nM to reach a half-maximal effect in data set [4] (EC50). Also, the IC50 against Thymidylate kinase is 1650 nM; in data set [5], above 100000 nM. For the same compound, in [1], the inhibition was 70%. In the data set with Candida, the inhibition result was “inactive”.
